From ChEMBL document CHEMBL1833790, “N-(2-{3-[3,5-bis(trifluoromethyl)phenyl]ureido}ethyl)-glycyrrhetinamide (6b): a novel anticancer glycyrrhetinic acid derivative that targets the proteasome and displays anti-kinase activity” (J Med Chem, 2011)
Activity calls are given as the source filed them. The calls are words filed in the database; no cut-off is given here.

Tests used:
[1] = biological target: Insulin-like growth factor 1 receptor (Homo sapiens) (UniProt P08069); assay: Inhibition of IGF-R1 at 1 uM by radiometric assay
[2] = biological target: Megakaryocyte-associated tyrosine-protein kinase (Homo sapiens) (UniProt P42679); assay: Inhibition of MATK at 1 uM by radiometric assay
Chain of Megakaryocyte-associated tyrosine-protein kinase (Homo sapiens) (P42679 whole entry): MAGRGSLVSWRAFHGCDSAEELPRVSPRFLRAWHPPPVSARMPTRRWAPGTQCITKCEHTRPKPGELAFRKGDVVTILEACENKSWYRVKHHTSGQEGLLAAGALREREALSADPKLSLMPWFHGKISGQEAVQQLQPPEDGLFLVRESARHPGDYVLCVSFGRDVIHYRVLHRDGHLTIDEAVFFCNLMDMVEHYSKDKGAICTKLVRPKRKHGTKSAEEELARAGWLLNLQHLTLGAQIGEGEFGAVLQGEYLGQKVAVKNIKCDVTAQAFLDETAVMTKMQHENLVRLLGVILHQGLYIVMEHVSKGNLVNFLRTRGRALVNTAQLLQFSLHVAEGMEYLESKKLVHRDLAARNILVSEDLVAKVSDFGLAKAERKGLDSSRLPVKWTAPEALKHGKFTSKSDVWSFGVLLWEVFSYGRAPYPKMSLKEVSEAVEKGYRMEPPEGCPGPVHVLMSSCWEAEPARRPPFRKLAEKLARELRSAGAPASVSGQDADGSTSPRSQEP

[3] = biological target: T1, Peroxisome proliferator-activated receptor gamma (Homo sapiens) (UniProt P37231); assay: Activation of PPARgamma activity in human U373 cells at 90 uM after 6 hrs by spectrophotometric analysis relative to control; format: cell-based; conditions: U-373MG ATCC, 7 uM, in the assay text read “at 7 uM” for “at 90 uM”
T1 sequence (whole entry): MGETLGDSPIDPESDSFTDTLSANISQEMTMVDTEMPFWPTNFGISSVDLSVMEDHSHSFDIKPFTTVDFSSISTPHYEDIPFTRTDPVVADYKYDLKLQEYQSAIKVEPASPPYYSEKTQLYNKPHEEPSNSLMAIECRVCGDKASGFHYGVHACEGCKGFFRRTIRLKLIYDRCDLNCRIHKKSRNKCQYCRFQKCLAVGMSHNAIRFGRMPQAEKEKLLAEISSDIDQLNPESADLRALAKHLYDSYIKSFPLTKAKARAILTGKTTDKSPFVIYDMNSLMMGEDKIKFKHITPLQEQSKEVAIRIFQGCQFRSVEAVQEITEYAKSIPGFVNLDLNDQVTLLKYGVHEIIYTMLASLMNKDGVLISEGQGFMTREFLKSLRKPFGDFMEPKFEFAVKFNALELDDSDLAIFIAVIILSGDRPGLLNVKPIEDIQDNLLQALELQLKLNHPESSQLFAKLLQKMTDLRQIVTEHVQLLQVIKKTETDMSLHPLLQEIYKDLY
Procedure, shortened: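 U373 glioblastoma cells were exposed for 6 h. Nuclear extracts were prepared by hypotonic buffer, NP-40 lysis and a protease-inhibitor extraction buffer. Extracts were bound overnight at 4 °C in a PPAR-γ transcription-factor plate, then probed with primary antibody and HRP anti-rabbit secondary, 1 h each at room temperature. Developer ran 45 min, read at 450 nm. Triplicates, mean ± SD versus control.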

U-373MG ATCC [4] = assay: Inhibition of chymotrypsin-like activity of 20S proteasome in human U373 at 7 uM after 2 days by bioluminescence assay; format: cell-based
Procedure, shortened: (§1)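 U373 GBM cells seeded at 5000 cells/mL and grown 48 h, then treated for two days. Cells washed in PBS and permeabilised with 0.025% digitonin. Proteasome-Glo reagent added with Suc-LLVY-Glo (chymotrypsin-like), Z-LRR-Glo (trypsin-like) or Z-nLPnLD-Glo (caspase-like) substrate. Luminescence read after 10 min in the dark and normalised to a parallel MTT viability assay; triplicates. MG-132 at 0.5 μM used as reference.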

U-373MG ATCC [5] = assay: Inhibition of trypsin-like activity of 20S proteasome in human U373 cells at 7 uM after 2 days by bioluminescence assay; format: cell-based; procedure, shortened: as §1
U-373MG ATCC [6] = assay: Inhibition of caspase-like activity of 20S proteasome in human U373 cells at 7 uM after 2 days by bioluminescence assay; format: cell-based; procedure, shortened: as §1
U-373MG ATCC [7] = assay: Inhibition of chymotrypsin-like activity of 20S proteasome in human U373 cells at 60 uM after 2 days by bioluminescence assay; format: cell-based; procedure, shortened: as §1
U-373MG ATCC [8] = assay: Inhibition of trypsin-like activity of 20S proteasome in human U373 cells at 60 uM after 2 days by bioluminescence assay; format: cell-based; procedure, shortened: as §1
U-373MG ATCC [9] = assay: Inhibition of caspase-like activity of 20S proteasome in human U373 cells at 60 uM after 2 days by bioluminescence assay; format: cell-based; procedure, shortened: as §1
U-373MG ATCC [10] = assay: Inhibition of chymotrypsin-like activity of 20S proteasome in human U373 cells at 0.5 uM after 2 days by bioluminescence assay; format: cell-based; procedure, shortened: as §1
U-373MG ATCC [11] = assay: Inhibition of trypsin-like activity of 20S proteasome in human U373 cells at 0.5 uM after 2 days by bioluminescence assay; format: cell-based; procedure, shortened: as §1
U-373MG ATCC [12] = assay: Inhibition of caspase-like activity of 20S proteasome in human U373 cells at 0.5 uM after 2 days by bioluminescence assay; format: cell-based; procedure, shortened: as §1
[13] = Chemical stability of the compound in MEM cell culture medium after 7 days by HPLC analysis; format: physicochemical; conditions: read-out: Stability
Procedure, shortened: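 Compound incubated in MEM culture medium at 37 °C for 7 days, then analysed by HPLC on RX-C8 (5 μm) column with MeOH–water 90:10 (0.1% TFA), diode-array detection. Expressed as % of incubated compound recovered.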

A549 [14] = assay: Growth inhibition in apoptosis-resistant human A549 after 3 days by MTT assay; format: functional; conditions: A549, 72 h
Procedure, shortened: (§2)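 Cells grown in RPMI with 10% heat-inactivated FCS, 4 mM glutamine, gentamicin and penicillin–streptomycin. Drug exposure 3 days, growth read by MTT colorimetric assay. Nine concentrations from 0.01 to 100 μM in semilog steps, six replicates each; IC50 derived per cell line.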

SK-MEL-28 = assay: Growth inhibition in apoptosis-resistant human SK-MEL-28 after 3 days by MTT assay; format: functional; conditions: SK-MEL-28, 72 h; procedure, shortened: as §2
T98G = assay: Growth inhibition in apoptosis-resistant human T98G after 3 days by MTT assay; format: functional; conditions: 72 h; procedure, shortened: as §2
[15] = Growth inhibition in apoptosis-resistant human U373 after 3 days by MTT assay; format: functional, U-373MG ATCC; conditions: U373 MG, 72 h; procedure, shortened: as §2
Hs 683 = assay: Growth inhibition in apoptosis-sensitive human Hs683 after 3 days by MTT assay; format: functional; conditions: Hs 683, 72 h; procedure, shortened: as §2
PC-3 = assay: Growth inhibition in apoptosis-sensitive human PC3 after 3 days by MTT assay; format: functional; conditions: PC-3, 72 h; procedure, shortened: as §2
MCF7 = assay: Growth inhibition in apoptosis-sensitive human MCF7 after 3 days by MTT assay; format: functional; conditions: MCF7, 72 h; procedure, shortened: as §2
B16-F10 = assay: Growth inhibition in mouse B16F10 after 3 days by MTT assay; format: functional; conditions: B16-F10, 72 h; procedure, shortened: as §2
A549 [16] = assay: Cytostatic activity against human A549 cells assessed as accumulation of cells in G1 phase at 10 uM after 48 to 72 hrs by TUNEL-based flow cytometric analysis; format: functional, cell-based
Procedure, shortened: (§3)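 A549 NSCLC and U373 GBM cells were treated 48 or 72 h and analysed with the APO AF kit. TUNEL labelling ran 1 h at 37 °C, followed by propidium iodide (5 μg/mL) with RNase. Apoptotic fraction and % cells in G1 were measured by flow cytometry. Kit negative/positive controls and 1 μM narciclasine-treated PC-3 cells served as controls.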

U-373MG ATCC [17] = assay: Cytostatic activity against human U373 cells assessed as accumulation of cells in G1 phase at 10 uM after 48 to 72 hrs by TUNEL-based flow cytometric analysis; format: functional, cell-based; procedure, shortened: as §3
A549 [18] = assay: Induction of apoptosis in human A549 cells assessed as proapoptotic effect at 10 uM after 48 to 72 hrs by TUNEL-based flow cytometric analysis; format: functional, cell-based; procedure, shortened: as §3
U-373MG ATCC [19] = assay: Induction of apoptosis in human U373 cells assessed as proapoptotic effect at 10 uM after 48 to 72 hrs by TUNEL-based flow cytometric analysis; format: functional, cell-based; procedure, shortened: as §3
[20] = biological target: ALK tyrosine kinase receptor (Homo sapiens) (UniProt Q9UM73); assay: Inhibition of ALK at 1 uM by radiometric assay
Procedure, shortened: (§4)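 Radiometric ³³PanQinase activity assay across a panel of 333 protein kinases. Compound added from a 2 × 10⁻⁵ M working solution in 10% DMSO (diluted in water from a 100% DMSO stock), giving 1 μM final in the assay.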

[21] = biological target: Cytoplasmic tyrosine-protein kinase BMX (Homo sapiens) (UniProt P51813); assay: Inhibition of BMX at 1 uM by radiometric assay; procedure, shortened: as §4
Chain of Cytoplasmic tyrosine-protein kinase BMX (Homo sapiens) (P51813 whole entry): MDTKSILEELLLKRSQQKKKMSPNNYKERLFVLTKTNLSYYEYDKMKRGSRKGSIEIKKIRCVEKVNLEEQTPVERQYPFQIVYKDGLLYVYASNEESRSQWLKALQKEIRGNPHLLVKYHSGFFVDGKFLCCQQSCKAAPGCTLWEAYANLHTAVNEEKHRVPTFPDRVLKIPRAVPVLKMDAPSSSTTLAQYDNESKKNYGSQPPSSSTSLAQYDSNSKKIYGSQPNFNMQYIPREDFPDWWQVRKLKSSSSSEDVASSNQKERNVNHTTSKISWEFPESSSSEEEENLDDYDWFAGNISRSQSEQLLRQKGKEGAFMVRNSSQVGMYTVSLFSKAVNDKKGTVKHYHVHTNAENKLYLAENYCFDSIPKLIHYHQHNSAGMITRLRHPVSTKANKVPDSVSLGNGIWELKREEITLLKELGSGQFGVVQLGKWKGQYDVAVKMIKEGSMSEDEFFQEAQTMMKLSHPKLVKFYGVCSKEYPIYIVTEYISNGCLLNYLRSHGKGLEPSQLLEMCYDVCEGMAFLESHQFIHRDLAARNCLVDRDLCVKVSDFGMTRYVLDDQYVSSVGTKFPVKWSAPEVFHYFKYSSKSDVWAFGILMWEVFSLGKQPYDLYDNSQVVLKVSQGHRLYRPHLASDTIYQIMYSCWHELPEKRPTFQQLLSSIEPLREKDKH

[22] = biological target: Serine/threonine-protein kinase PAK 2 (Homo sapiens) (UniProt Q13177); assay: Inhibition of PAK2 at 1 uM by radiometric assay
Chain of Serine/threonine-protein kinase PAK 2 (Homo sapiens) (Q13177 whole entry): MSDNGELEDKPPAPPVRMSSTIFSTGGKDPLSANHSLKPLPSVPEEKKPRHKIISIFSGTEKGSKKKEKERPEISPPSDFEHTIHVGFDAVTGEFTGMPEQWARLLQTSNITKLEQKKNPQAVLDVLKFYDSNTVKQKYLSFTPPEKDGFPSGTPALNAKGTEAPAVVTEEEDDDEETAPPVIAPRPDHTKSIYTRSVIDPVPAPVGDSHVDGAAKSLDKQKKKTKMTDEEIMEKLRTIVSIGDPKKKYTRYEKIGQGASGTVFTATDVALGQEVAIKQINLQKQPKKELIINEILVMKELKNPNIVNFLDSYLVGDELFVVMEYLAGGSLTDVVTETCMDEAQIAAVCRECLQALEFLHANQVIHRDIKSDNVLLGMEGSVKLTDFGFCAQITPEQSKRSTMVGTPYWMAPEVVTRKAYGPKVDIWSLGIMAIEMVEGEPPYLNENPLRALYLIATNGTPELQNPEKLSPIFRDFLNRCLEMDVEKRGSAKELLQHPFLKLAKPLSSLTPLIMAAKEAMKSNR

[23] = biological target: Ephrin type-B receptor 1 (Homo sapiens) (UniProt P54762); assay: Inhibition of EPHB1 at 1 uM by radiometric assay; procedure, shortened: as §4
Chain of Ephrin type-B receptor 1 (Homo sapiens) (P54762 whole entry): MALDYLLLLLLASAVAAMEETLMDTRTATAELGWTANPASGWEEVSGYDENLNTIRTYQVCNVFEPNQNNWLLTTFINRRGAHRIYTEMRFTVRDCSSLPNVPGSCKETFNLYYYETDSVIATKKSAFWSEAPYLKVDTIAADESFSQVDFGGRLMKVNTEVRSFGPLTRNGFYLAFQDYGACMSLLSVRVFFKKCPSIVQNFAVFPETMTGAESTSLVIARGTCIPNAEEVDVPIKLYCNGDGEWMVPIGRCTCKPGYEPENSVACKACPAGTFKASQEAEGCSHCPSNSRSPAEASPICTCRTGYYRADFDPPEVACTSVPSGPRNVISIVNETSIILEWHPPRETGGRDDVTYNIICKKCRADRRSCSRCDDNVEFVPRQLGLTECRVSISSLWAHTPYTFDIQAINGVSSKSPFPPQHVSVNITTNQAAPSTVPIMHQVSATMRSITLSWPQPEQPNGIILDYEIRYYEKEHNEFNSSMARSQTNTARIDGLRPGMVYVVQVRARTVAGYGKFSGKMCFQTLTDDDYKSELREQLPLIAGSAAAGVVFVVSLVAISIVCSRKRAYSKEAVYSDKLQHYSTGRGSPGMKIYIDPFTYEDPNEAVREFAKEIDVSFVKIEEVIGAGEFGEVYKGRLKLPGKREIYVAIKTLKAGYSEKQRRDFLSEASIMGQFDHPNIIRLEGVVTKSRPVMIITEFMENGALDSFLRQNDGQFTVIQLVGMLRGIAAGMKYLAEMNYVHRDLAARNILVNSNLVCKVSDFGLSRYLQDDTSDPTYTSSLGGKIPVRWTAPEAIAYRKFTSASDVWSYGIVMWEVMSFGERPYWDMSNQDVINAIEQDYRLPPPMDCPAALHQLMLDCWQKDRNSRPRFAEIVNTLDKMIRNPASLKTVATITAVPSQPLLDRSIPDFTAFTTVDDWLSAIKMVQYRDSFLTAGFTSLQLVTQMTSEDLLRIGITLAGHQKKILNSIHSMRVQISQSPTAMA

[24] = biological target: Ephrin type-B receptor 4 (Homo sapiens) (UniProt P54760); assay: Inhibition of EPHB4 at 1 uM by radiometric assay; procedure, shortened: as §4
Chain of Ephrin type-B receptor 4 (Homo sapiens) (P54760 whole entry): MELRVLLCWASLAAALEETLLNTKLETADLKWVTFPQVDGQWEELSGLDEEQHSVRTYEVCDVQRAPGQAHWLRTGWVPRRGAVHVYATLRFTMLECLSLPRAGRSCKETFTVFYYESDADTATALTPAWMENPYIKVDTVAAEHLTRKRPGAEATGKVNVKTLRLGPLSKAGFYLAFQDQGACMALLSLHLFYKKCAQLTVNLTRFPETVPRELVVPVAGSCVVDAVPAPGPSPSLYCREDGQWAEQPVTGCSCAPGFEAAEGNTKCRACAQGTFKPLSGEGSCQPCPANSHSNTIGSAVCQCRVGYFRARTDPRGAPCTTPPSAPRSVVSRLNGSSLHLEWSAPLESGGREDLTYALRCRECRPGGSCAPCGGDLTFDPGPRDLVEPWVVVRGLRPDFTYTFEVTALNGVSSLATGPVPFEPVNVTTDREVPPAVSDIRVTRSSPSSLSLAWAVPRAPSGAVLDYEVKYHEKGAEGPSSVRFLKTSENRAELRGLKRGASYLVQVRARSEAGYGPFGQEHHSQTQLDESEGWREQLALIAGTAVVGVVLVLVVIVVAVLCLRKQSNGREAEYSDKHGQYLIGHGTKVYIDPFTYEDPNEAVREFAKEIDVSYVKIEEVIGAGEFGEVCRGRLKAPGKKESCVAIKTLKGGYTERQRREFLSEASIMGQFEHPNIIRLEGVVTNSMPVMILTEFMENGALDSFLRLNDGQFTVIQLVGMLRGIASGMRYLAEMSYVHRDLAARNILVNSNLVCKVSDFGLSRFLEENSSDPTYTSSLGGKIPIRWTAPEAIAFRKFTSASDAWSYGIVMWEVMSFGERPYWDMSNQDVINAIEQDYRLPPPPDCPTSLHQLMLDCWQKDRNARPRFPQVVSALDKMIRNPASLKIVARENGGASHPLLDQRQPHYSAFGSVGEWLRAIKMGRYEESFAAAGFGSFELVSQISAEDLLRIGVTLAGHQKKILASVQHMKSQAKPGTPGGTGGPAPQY

[25] = biological target: Tyrosine-protein kinase ZAP-70 (Homo sapiens) (UniProt P43403); assay: Inhibition of ZAP70 at 1 uM by radiometric assay
[26] = biological target: Fibroblast growth factor receptor 2 (Homo sapiens) (UniProt P21802); assay: Inhibition of FGFR2 at 1 uM by radiometric assay; procedure, shortened: as §4
Chain of Fibroblast growth factor receptor 2 (Homo sapiens) (P21802 22-821 limits assumed): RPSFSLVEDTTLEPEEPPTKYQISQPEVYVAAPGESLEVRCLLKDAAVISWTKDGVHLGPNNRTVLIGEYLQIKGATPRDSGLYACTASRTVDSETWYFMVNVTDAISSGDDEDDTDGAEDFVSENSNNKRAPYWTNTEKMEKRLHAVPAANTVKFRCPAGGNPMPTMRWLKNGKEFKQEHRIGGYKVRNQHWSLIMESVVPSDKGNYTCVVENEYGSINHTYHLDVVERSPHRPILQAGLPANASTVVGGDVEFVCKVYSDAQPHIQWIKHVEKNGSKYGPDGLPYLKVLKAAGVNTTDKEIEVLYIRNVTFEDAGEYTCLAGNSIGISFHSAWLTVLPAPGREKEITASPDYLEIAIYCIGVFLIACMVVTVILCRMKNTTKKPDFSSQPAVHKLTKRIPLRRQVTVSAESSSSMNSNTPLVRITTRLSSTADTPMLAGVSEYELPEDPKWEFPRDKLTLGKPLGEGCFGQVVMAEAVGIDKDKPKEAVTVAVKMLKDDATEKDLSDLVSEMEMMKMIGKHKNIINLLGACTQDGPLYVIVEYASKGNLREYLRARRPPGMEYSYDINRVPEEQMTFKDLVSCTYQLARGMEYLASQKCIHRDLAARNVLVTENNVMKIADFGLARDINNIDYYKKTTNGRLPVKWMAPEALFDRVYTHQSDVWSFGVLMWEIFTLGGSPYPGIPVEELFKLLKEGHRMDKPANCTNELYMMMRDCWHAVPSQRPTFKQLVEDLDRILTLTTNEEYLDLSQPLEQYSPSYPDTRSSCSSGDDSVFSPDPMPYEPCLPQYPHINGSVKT

[27] = biological target: Tyrosine-protein kinase Fes/Fps (Homo sapiens) (UniProt P07332); assay: Inhibition of FES at 1 uM by radiometric assay; procedure, shortened: as §4
[28] = biological target: Tyrosine-protein kinase Fyn (Homo sapiens) (UniProt P06241); assay: Inhibition of FYN at 1 uM by radiometric assay
Chain of Tyrosine-protein kinase Fyn (Homo sapiens) (P06241 2-537 limits assumed): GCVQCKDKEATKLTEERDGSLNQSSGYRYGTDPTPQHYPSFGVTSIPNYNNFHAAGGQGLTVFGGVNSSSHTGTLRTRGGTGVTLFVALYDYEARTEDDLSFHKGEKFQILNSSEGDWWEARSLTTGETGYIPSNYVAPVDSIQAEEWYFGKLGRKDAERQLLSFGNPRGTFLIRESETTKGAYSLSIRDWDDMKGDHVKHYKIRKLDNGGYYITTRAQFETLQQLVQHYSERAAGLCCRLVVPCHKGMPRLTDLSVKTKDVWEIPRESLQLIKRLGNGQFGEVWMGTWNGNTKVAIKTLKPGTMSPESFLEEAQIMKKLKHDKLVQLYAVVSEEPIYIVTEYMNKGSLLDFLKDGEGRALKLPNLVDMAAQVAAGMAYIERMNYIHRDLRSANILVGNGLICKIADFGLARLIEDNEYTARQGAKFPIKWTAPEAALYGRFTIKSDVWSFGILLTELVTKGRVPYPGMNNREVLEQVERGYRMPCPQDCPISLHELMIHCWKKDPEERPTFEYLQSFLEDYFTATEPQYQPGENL

[29] = biological target: T1, Peroxisome proliferator-activated receptor gamma (Homo sapiens); assay: Inhibition of PPARgamma activity in human U373 cells at 50 uM after 6 hrs by spectrophotometric analysis relative to control; format: cell-based; conditions: U-373MG ATCC
Procedure, shortened: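 Human U373 glioblastoma cells exposed to compound for 6 h, then detached with trypsin. Nuclear extracts prepared by hypotonic lysis with Nonidet P-40 and extraction buffer with protease inhibitor, clarified at 14 000 g, 4 °C. Extracts bound overnight at 4 °C in a PPAR-γ transcription factor ELISA kit, with primary antibody then HRP anti-rabbit. Absorbance read at 450 nm; triplicates, mean ± SD versus control.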

U-373MG ATCC [30] = assay: Activation of chymotrypsin-like activity of 20S proteasome in human U373 cells at 50 uM after 2 days by bioluminescence assay; format: cell-based
Procedure, shortened: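 Chymotrypsin-like site, substrate Suc-LLVY-Glo. U373 cells were seeded at 5000 cells/mL for 48 h and exposed two days. After a PBS wash and 0.025% digitonin permeabilisation, Proteasome-Glo reagent was added. Bioluminescence was read after 10 min dark incubation. Triplicates, normalised by a concurrent MTT viability assay run in identical conditions.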

U-373MG ATCC [31] = assay: Inhibition of trypsin-like activity of 20S proteasome in human U373 cells at 50 uM after 2 days by bioluminescence assay; format: cell-based; procedure, shortened: as §1
U-373MG ATCC [32] = assay: Activation of caspase-like activity of 20S proteasome in human U373 cells at 50 uM after 2 days by bioluminescence assay; format: cell-based
Procedure, shortened: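 Caspase-like site, substrate Z-nLPnLD-Glo. U373 cells were plated at 5000 cells/mL for 48 h, then treated two days. Cells were PBS-washed and permeabilised with 0.025% digitonin before Proteasome-Glo reagent was added. Luminescence was read after 10 min in the dark. Triplicates, normalised to a parallel MTT viability assay under identical conditions.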

With `CC1(C)[C@@H](O)CC[C@]2(C)[C@H]3C(=O)C=C4[C@@H]5C[C@@](C)(C(=O)NCCNC(=O)Nc6cc(C(F)(F)F)cc(C(F)(F)F)c6)CC[C@]5(C)CC[C@@]4(C)[C@]3(C)CC[C@@H]12` the inhibition [1] was 64%, the inhibition [2] was 50% and the Activity [3] was “Active”. The inhibition (U-373MG ATCC [4]) was “Active”, the inhibition (U-373MG ATCC [5]) was “Active” and the inhibition (U-373MG ATCC [6]) was “Active”. For the same compound, the inhibition (U-373MG ATCC [7]) was “Active”, the inhibition (U-373MG ATCC [8]) was “Active” and the inhibition (U-373MG ATCC [9]) was “Active”. The inhibition (U-373MG ATCC [10]) was “Active”, the inhibition (U-373MG ATCC [11]) was “Active” and the inhibition (U-373MG ATCC [12]) was “Active”. It also gave a remaining at 168 h [13] of 98%, a GI50 (A549 [14]) of 7 µM and a GI50 (SK-MEL-28) of 9 µM. It also gave a GI50 (T98G) of 12 µM, a GI50 [15] of 6 µM and a GI50 (Hs 683) of 6 µM. It also gave a GI50 (PC-3) of 8 µM, a GI50 (MCF7) of 4 µM and a GI50 (B16-F10) of 4 µM. The Activity (A549 [16]) was “inactive”, the Activity (U-373MG ATCC [17]) was “inactive” and the Activity (A549 [18]) was “inactive”. The Activity (U-373MG ATCC [19]) was “inactive”, the inhibition [20] was 69% and the inhibition [21] was 52%. For the same compound, the inhibition [22] was 51%, the inhibition [23] was 64% and the inhibition [24] was 64%. For the same compound, the inhibition [25] was 67%, the inhibition [26] was 67% and the inhibition [27] was 59%. It also gave an inhibition [28] of 72%.

For `CC1(C)[C@@H](O)CC[C@]2(C)[C@H]3C(=O)C=C4[C@@H]5C[C@@](C)(C(=O)NCc6ccc(C(F)(F)F)cc6)CC[C@]5(C)CC[C@@]4(C)[C@]3(C)CC[C@@H]12`, the inhibition [29] was “Active”, the Activity (U-373MG ATCC [30]) was “Active” and the inhibition (U-373MG ATCC [31]) was “Active”. For the same compound, the Activity (U-373MG ATCC [32]) was “Active”, the remaining at 168 h [13] was 95% and the GI50 (A549 [14]) was 37 µM. It also gave a GI50 (SK-MEL-28) of 65 µM, a GI50 (T98G) of 67 µM and a GI50 [15] of 44 µM. The GI50 (Hs 683) was 49 µM, the GI50 (PC-3) was 35 µM and the GI50 (MCF7) was 29 µM. It also gave a GI50 (B16-F10) of 39 µM.
